What was measured:
[1] = biological target: T1, Tyrosine-protein phosphatase non-receptor type 12 (Homo sapiens, UniProt Q05209); test: Inhibition of recombinant human PTP-PEST using p-nitrophenyl phosphate as substrate preincubated for 10 mins followed by substrate addition and measured every minute for 10 mins by UV-VIS spectrophotometric analysis
T1 sequence (Q05209 whole entry): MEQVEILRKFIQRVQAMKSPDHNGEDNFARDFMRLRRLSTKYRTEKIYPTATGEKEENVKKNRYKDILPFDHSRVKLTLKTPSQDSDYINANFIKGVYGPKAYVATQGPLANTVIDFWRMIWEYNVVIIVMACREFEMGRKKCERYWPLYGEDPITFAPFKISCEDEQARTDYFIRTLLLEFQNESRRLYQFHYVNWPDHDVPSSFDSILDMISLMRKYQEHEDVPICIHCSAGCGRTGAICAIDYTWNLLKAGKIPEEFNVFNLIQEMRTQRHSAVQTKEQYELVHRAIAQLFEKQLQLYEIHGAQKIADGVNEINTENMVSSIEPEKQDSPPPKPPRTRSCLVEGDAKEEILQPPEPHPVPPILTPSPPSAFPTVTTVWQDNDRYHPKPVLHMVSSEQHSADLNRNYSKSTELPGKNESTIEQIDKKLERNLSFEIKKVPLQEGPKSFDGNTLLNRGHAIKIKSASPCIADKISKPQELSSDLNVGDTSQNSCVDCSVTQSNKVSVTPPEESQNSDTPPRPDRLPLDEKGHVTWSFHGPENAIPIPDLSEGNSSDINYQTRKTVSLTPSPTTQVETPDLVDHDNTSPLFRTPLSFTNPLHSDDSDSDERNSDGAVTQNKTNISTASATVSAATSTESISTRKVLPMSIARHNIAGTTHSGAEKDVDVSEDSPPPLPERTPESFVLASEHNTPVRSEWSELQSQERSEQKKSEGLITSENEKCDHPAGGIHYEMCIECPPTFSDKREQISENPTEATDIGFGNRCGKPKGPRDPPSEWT
How it was run: (§1)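 Recombinant PTP at PtpB 50 nM, LYP 169 nM, PTP-PEST 205 nM or PTP1B 38 nM, in 20 mM imidazole pH 7.0. Inhibitor (0.5–50 µM, DMSO ≤4% v/v) premixed with enzyme 10 min at 37 °C. Started with 10 mM pNPP. A410 each min for 10 min. Activity from 7 min minus 2 min. IC50 by linear regression. Triplicate.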

[2] = biological target: T2, Tyrosine-protein phosphatase non-receptor type 1 (Homo sapiens, UniProt P18031); test: Inhibition of recombinant human Ptp1B using p-nitrophenyl phosphate as substrate preincubated for 10 mins followed by substrate addition and measured every minute for 10 mins by UV-VIS spectrophotometric analysis; how it was run: as §1
T2 sequence (P18031 whole entry): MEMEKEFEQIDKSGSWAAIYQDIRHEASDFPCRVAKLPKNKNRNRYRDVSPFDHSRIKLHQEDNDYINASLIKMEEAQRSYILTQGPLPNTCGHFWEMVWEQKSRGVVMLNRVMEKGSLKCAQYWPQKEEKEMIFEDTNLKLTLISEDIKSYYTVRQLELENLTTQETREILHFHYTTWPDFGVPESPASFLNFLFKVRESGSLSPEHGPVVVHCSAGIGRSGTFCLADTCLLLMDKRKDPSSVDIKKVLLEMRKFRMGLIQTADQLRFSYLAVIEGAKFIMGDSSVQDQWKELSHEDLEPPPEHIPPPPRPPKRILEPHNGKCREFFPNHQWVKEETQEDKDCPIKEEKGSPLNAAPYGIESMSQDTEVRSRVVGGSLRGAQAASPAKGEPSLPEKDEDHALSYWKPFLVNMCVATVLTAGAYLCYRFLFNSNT

[3] = biological target: T3, Low molecular weight protein-tyrosine phosphatase A (Mycobacterium tuberculosis, UniProt P9WIA1); test: Competitive inhibition of Mycobacterium tuberculosis PtpA using p-nitrophenyl phosphate as substrate by Michaelis-Menten plot analysis
T3 sequence (P9WIA1 whole entry): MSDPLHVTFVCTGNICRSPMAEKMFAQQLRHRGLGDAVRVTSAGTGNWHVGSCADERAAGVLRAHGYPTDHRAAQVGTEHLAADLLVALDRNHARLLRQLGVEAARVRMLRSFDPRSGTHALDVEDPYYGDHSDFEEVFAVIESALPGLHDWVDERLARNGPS
How it was run: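 Mtb PtpA-catalysed pNPP hydrolysis with pNPP varied 0.2–20 mM at each of three inhibitor concentrations. Rates expressed as specific activity (µmol pNPP min-1 mg-1). Vmax and Km fitted to Michaelis–Menten equation. Ki from non-linear fits to competitive or non-competitive inhibition equation, at least three independent experiments.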

O=[N+]([O-])c1ccc(/C=N/NC(=S)Nc2cccc3ccccc23)cc1
IC50 [1]: > 50 µM
IC50 [2]: 17 µM

FC(F)(F)c1ccc(Cl)c(-c2ccc(/C=N/NC(=S)Nc3cccc4ccccc34)o2)c1
IC50 [1]: 15.7 µM
IC50 [2]: 9.4 µM

Cc1ccc(NC(=S)N/N=C/c2ccc(-c3cc(C(F)(F)F)ccc3Cl)o2)cc1
Ki [3]: 12 µM
IC50 [1]: > 50 µM
IC50 [2]: 38.2 µM

S=C(N/N=C/c1ccc(-c2ccccc2)cc1)Nc1cccc2ccccc12
IC50 [1]: > 50 µM
IC50 [2]: > 50 µM
